Screens (PubChem BioAssay)
PERK inhibitor = human PERK inhibition, primary cell-based screen; CHO PERK-DD fusion, SEAP luminescence translation reporter; inhibition, % at 5.6 µM; AID 1416; 220,000 tested, 0.17% active; Q9NZJ5;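 active = inhibition above the mean inhibition of all tested compounds plus 3 SD, set separately per screening campaign, cut at about 2.9% in these data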;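 also: PERK kinase domain activated by AP20187 dimerizer at 100 nM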
Hck-Nef inh = blocks Nef-activated human Hck kinase | P08631 | Recombinant Hck-YEEI plus Nef, Z-Lyte FRET kinase assay | inhibition, % at 20 µM | 220,000 tested, 0.68% active | AID 463187;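 active = Hck-Nef kinase inhibition above about 50%, limit read from the data; inactive = inhibition below that limit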
Target sequence (P08631 whole entry, looked up): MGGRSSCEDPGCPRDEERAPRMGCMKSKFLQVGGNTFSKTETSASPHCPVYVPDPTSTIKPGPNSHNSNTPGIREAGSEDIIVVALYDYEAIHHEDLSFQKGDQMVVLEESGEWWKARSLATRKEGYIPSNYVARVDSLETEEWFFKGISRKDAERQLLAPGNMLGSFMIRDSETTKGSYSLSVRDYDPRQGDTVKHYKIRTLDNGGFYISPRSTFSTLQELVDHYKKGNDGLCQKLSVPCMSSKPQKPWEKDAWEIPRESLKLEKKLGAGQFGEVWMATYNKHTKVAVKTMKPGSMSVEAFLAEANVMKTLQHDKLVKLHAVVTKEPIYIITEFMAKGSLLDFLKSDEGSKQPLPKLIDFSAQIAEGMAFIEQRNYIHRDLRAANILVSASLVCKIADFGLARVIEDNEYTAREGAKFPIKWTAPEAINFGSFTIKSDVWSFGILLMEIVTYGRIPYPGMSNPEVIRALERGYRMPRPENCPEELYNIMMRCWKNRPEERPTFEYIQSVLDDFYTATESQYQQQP
RanGTP-Imp inh = disruptors of Ran-importin-beta complex formation – biochemical, FRET, CFP-Ran, YFP-importin-beta, homogeneous, primary screen | 300,000 tested, 1.1% active | cell-free CFP-Ran/YFP-importin-beta FRET ratio | inhibition, % (concentration not given with the values);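 active = more than half of the replicate wells show a fall in the fluorescence ratio signal beyond about 16%, limit read from the data, passing the limit was not always enough; inconclusive = exactly half of the replicate wells pass the set limit; inactive = fewer than half of replicates pass the limit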
Runt-SMMHC FRET = inhibitors of human RUNX1 Runt domain binding to CBFb-SMMHC; Cerulean-Runt/Venus-CBFb-SMMHC FRET ratio 530/480, 1 h; inhibition, % at 20 µM; 220,000 tested, 0.74% active; AID 1434;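 active = mean inhibition across duplicate retests at 20 µM reaching about 50%, limit read from the data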;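 also: inhibitors lower the FRET ratio by blocking Runt binding to CBFb-SMMHC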
eIF4E-4G inh = eIF4E/eIF4G interaction inhibition in translation initiation; 220,000 tested, 0.37% active; TR-FRET eIF4E-eIF4GI(517-606) binding, 2 h; P63073+Q04637; inhibition, % at 21.7 µM;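 active = inhibition above about 30%, limit read from the data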
Runt-CBFb FRET = blocks binding of human RUNX1 Runt domain to CBFb; 220,000 tested, 0.46% active; inhibition, % at 20 µM; Cerulean-Runt/Venus-CBFb FRET ratio 530/480, 1 h; Q01196+Q13951;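 active = inhibition over about 50% at 20 µM in the single-dose screen, limit read from the data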
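Assay system: Cerulean-Runt domain / Medium: Tris 50 mM pH 7.5, KCl, K2SO4, 0.01% BSA / Timing: protein complex preformed 1 h, compound exposure 1 h, room temperature, dark / Measured by: FRET, excitation 422 nm, emission at 530 and 480 nm / Evaluation: loss of energy transfer signal / Control set: 5 µM unlabeled CBFb as full-inhibition high control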
Of the large screens only hits and unclear results are named; the others gave an inactive call. A selection: hits, their analogues and other compounds. The true share with any hit is near 2.2%.

CSc1nc(Oc2ccc(C)cc2)cc(C(F)(F)F)n1	PERK inhibitor 3.6
Cc1cccc(OCc2nc(-c3ccccn3)n[nH]2)c1	none
CN1CCc2c(sc(NC(=O)c3ccc(S(=O)(=O)N4CCCC4)cc3)c2C(N)=O)C1	RanGTP-Imp inh 41.0 (no result: PERK inhibitor, Hck-Nef inh, Runt-SMMHC FRET, eIF4E-4G inh, Runt-CBFb FRET)
CCN(CC)CCN1C(=O)C(O)=C(C(=O)c2cccs2)C1c1ccc(C)o1 (stereo not drawn)	none
O=C(Cn1nnc(-c2cccs2)n1)NNC(=O)c1ccccc1Cl	none
COc1ccc2nc(Nc3nc(C)c(C(C)=O)s3)sc2c1	RanGTP-Imp inh 18.1
Nc1ccc(-n2c(N)c(C(=O)NCc3ccc4c(c3)OCO4)c3nc4ccccc4nc32)cc1	none (no result: Runt-SMMHC FRET, eIF4E-4G inh, Runt-CBFb FRET)
COc1ccc(-c2n[nH]c(=S)n2-c2cc(OC)ccc2OC)cc1	RanGTP-Imp inh inconclusive
CCOC(=O)N1CCN(C(=O)/C=C/c2ccc([N+](=O)[O-])cc2)CC1	none
CN(C)c1ccc(/C=C/c2ccc3c4ccccc4ccc3[n+]2-c2ccccc2)cc1	eIF4E-4G inh 75 (no result: RanGTP-Imp inh)
COc1ccc(CNC(=O)c2cc3c(=O)n4ccccc4nc3n(Cc3ccco3)c2=N)cc1	none (no result: RanGTP-Imp inh, Runt-SMMHC FRET, eIF4E-4G inh, Runt-CBFb FRET)
CCCCC(=O)Nc1nn(CC(C)C)c2nc3ccccc3cc12	RanGTP-Imp inh 29
COc1ccc(/C=C/C(=O)N2CCN(C)CC2)cc1S(=O)(=O)N1CCCCC1	RanGTP-Imp inh 76.7
CN1CCOCCOCCN(C)C(=O)N2CCOCCOCCN(CCOCC2)C1=O	PERK inhibitor 3.6 (no result: eIF4E-4G inh)
CC(=O)N/C(=C\c1ccc(F)cc1)C(=O)NC(C(=O)O)C(C)C (stereo not drawn)	none
Cc1cc(N2CCCCC2)nc(NCc2ccccc2)n1	eIF4E-4G inh 67
COc1cc(OC)c(C2CC(=O)N3CN(c4ccccc4C)CSC3=C2C#N)cc1OC (stereo not drawn)	Runt-SMMHC FRET 67
Brc1ccc(-c2cn3nc4c(nc3n2)CCCC4)cc1	RanGTP-Imp inh 61
Nc1nc(N2CCOCC2)cc(=O)[nH]1	RanGTP-Imp inh 20.3
CCOC(=O)c1ccccc1NC(=O)COC(=O)C1=COCCO1	none
CC(C)(C)C(=O)Nc1sc2c(c1C#N)CCN(Cc1ccccc1)C2	RanGTP-Imp inh 149.7 (no result: PERK inhibitor, Hck-Nef inh, Runt-SMMHC FRET, eIF4E-4G inh, Runt-CBFb FRET)
N#Cc1ccccc1NC1=CC(=O)CCC1	RanGTP-Imp inh 58
CCN1C(=O)/C(=C2/Sc3ccccc3N2CC)S/C1=N\c1ncn[nH]1	Hck-Nef inh 53 (no result: Runt-SMMHC FRET, Runt-CBFb FRET)
CC1=Nc2ccccc2/C1=C/c1nc(-c2ccc(C)s2)oc1O	RanGTP-Imp inh 37
NC(=O)c1cc(N2C(=O)C3CC=CCC3C2=O)ccc1N1CCCCC1 (stereo not drawn)	none
Cn1c(NC(=O)c2cc(-c3ccc4c(c3)OCO4)nc3ccccc23)cc(=O)n(C)c1=O	Runt-CBFb FRET 62
COc1cc(C2N3CC4(C)CN2CC(C)(C3)C4)ccc1O (stereo not drawn)	none
CC(C)(C)OC(=O)N[C@@H](Cc1ccccc1)C(=O)NCC1CCC(C(=O)N[C@@H](CCC(N)=O)C(=O)O)CC1 (stereo partly drawn)	none (no result: PERK inhibitor, Hck-Nef inh, Runt-SMMHC FRET, eIF4E-4G inh, Runt-CBFb FRET)
CC(=O)Nc1ccc(C2=NN(c3ccccc3)C(c3cccs3)C2)cc1 (stereo not drawn)	Runt-SMMHC FRET 54.6
C/C(=N\Nc1ccc([N+](=O)[O-])cc1)c1ccco1	none
CCOC(=O)c1c(NC(=O)c2cc(-c3ccc(O)cc3)on2)sc(C(C)=O)c1C	eIF4E-4G inh 31.4
CCCS(=O)(=O)N1CCN(S(=O)(=O)c2ccccc2)CC1	eIF4E-4G inh 64
O=C1N/C(=C/c2ccc(N3CCOCC3)o2)C(=O)N1c1ccccc1	none (no result: RanGTP-Imp inh)
COc1ccc(N2CCN(C(=O)c3ccc(C)c(NC(=O)c4ccco4)c3)CC2)cc1	none (no result: PERK inhibitor, Hck-Nef inh, Runt-SMMHC FRET, eIF4E-4G inh, Runt-CBFb FRET)
Cc1ccc(NC(=O)CN2C(=O)S/C(=C\c3ccc(-c4cccc(C(=O)O)c4C)o3)C2=O)cc1	RanGTP-Imp inh 42
CCS(=O)(=O)C1=NN2C(=N)/C(=C\c3ccc(SCc4ccco4)o3)C(=O)N=C2S1	Hck-Nef inh 64, RanGTP-Imp inh inconclusive
Cc1ccc(Nc2ncnc(-n3cccc3)n2)cc1Cl	none
Nc1ccc2c(C(F)(F)F)cc(=O)oc2c1	RanGTP-Imp inh 57, Runt-SMMHC FRET 61
Cc1cccc(N2CSC3=C(C#N)C(c4ccc(C)o4)CC(=O)N3C2)c1 (stereo not drawn)	Hck-Nef inh 80
COC(=O)CSc1nnc2n(C3CCCCC3)c(=O)c3c4c(sc3n12)CCCC4	RanGTP-Imp inh inconclusive
O=C(Cc1ccccn1)c1ccccc1	none (no result: PERK inhibitor, Hck-Nef inh, Runt-SMMHC FRET, eIF4E-4G inh, Runt-CBFb FRET)
Cn1c(=O)n(C)c2cc(/C=N/NC(=O)c3ccncc3)ccc21	none
CC1(c2ccc([N+](=O)[O-])cc2)CC(C)(C)N(C(=O)c2ccccc2)c2ccccc21 (stereo not drawn)	none
CN(C)C(CNC(=O)CCNC(=O)c1ccc(Cl)cc1)c1ccco1 (stereo not drawn)	none (no result: PERK inhibitor, Hck-Nef inh, Runt-SMMHC FRET, eIF4E-4G inh, Runt-CBFb FRET)
COc1cc(-c2cc3nc4ccccc4n3c(N)c2C#N)cc(OC)c1OC	RanGTP-Imp inh 25
CCS(=O)(=O)C1=NN2C(=N)/C(=C\c3ccc(OC(=O)c4ccco4)c(Br)c3)C(=O)N=C2S1	none (no result: PERK inhibitor, Hck-Nef inh, Runt-SMMHC FRET, eIF4E-4G inh, Runt-CBFb FRET)
Cc1ccccc1NC(=O)CN1C(=O)S/C(=C\c2ccc(-c3cc(C(=O)O)ccc3C)o2)C1=O	none
COc1cc(OC)c(OC)cc1CNc1cc(C)ccc1OC	none
COc1ccc(Cl)cc1NC(=O)CN1CCC(n2nnc3cc(C)ccc32)CC1	none
COCCCNC(=O)c1c(N)n(/N=C/c2cccnc2)c2nc3ccccc3nc12	none
COc1ccc(C2N(c3ccccc3)CCN2c2ccccc2)cc1O	RanGTP-Imp inh 25
Cc1nc(N2CCCCC2)c2sc(=S)n(C)c2n1	none
Cc1cc(N2CCOCC2)nc(N)n1	none
Cc1ccc2nc3c(cc2c1)c(NC(=O)C1CCCO1)nn3CC(C)C (stereo not drawn)	RanGTP-Imp inh 71, Runt-SMMHC FRET 59
Oc1c(CN2CCN(c3ccccn3)CC2)cc(Cl)c2cccnc12	RanGTP-Imp inh 24
Cc1cc(NCCCOC(C)C)n2c(nc3ccccc32)c1C#N	RanGTP-Imp inh 26 (no result: PERK inhibitor, Hck-Nef inh, Runt-SMMHC FRET, eIF4E-4G inh, Runt-CBFb FRET)
Cc1csc(NC(=O)c2cc(=O)[nH]c3ccccc23)n1	Runt-SMMHC FRET 69
Cc1cccc(NC(=O)C(c2ccccc2Cl)N2CCOCC2)c1 (stereo not drawn)	none
CCc1nnc(NC(=O)CSc2nnc(-c3ccccc3O)n2CC)s1	none
O=C(NC1=NCCS1)c1cc(-c2cccs2)nc2ccccc12	none
CCOC(=O)C1=C(CSc2nc3c(cc2C#N)CN(C)CC3)OC(N)=C(C#N)C1c1ccc(Cl)cc1 (stereo not drawn)	RanGTP-Imp inh 27, Runt-SMMHC FRET 59
CN1CC=C2C(C#N)=C(N)C(C#N)(C#N)[C@H](c3cccs3)[C@H]2C1	RanGTP-Imp inh 54.6, Runt-SMMHC FRET 75.1
N=c1c(C(=O)NCC2CCCO2)cc2c(=O)n3ccccc3nc2n1C1CCCC1 (stereo not drawn)	RanGTP-Imp inh 186 (no result: PERK inhibitor, Hck-Nef inh, Runt-SMMHC FRET, eIF4E-4G inh, Runt-CBFb FRET)
